According to ChEMBL document CHEMBL1154473, “Synthesis, antitumor evaluation and DNA binding studies of novel amidino-benzimidazolyl substituted derivatives of furyl-phenyl- and thienyl-phenyl-acrylates, naphthofurans and naphthothiophenes” (Eur J Med Chem, 2008):
pIC50: −log10 of the molar value.

What was measured:
[1] = Antiproliferative activity against human WI38 cells after 72 hrs by MTT assay; format: cell-based; conditions: WI-38, 72 h
Method in brief: (§1)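 Cells seeded on day 0 at 1–3 × 10⁴ cells/ml, density set by each line's doubling time. Compounds added in five 10-fold dilutions (10⁻⁸–10⁻⁴ M), freshly prepared on test day, with DMSO solvent control matched to working concentrations. Incubated 72 h, then MTT read-out of dehydrogenase activity in viable cells gives percentage of growth. Four parallel samples per point, three independent experiments.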

[2] = tested on: DNA; test: Binding affinity to calf thymus DNA in sodium cacodylate buffer assessed as melting temperature at compound/DNA ratio 0.2 at pH 7; format: nucleic-acid assay; conditions: Bos taurus
Method in brief: (§2)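 ct-DNA dissolved in sodium cacodylate buffer (I = 0.05 mol dm⁻³, pH 7), sonicated, filtered, with concentration taken spectroscopically as phosphate. Absorbance at 260 nm followed against temperature, heating 1 °C/min. Ligand absorbance subtracted and scale normalized. Tm taken as transition midpoint from first-derivative maximum or tangent method. ΔTm = Tm(complex) − Tm(free DNA). Error ±0.5 °C.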

[3] = tested on: MIA PaCa-2; test: Antiproliferative activity against human MIAPaCa2 cells after 72 hrs by MTT assay; format: functional, cell-based; conditions: MIA PaCa-2, 72 h; method in brief: as §1
[4] = tested on: MCF7; test: Antiproliferative activity against human MCF7 cells after 72 hrs by MTT assay; format: functional, cell-based; conditions: MCF7, 72 h; method in brief: as §1
[5] = tested on: NCI-H460; test: Antiproliferative activity against human H460 cells after 72 hrs by MTT assay; format: functional, cell-based; conditions: NCI-H460, 72 h; method in brief: as §1
[6] = tested on: DNA; test: Binding affinity to calf thymus DNA in sodium cacodylate buffer at compound/DNA ratio < 0.1 pH 7 by fluorimetric titration; format: nucleic-acid assay; conditions: Bos taurus
Method in brief: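 Compound solution in sodium cacodylate buffer (pH 7.0, I = 0.05 mol dm⁻³) titrated with portions of ct-DNA (6.31 × 10⁻³ mol dm⁻³), data corrected for dilution. Excitation at 360–374 nm, chosen per compound to avoid inner filter effects, with emission monitored at 400 nm. Ks and n obtained by non-linear least-squares Scatchard fitting of data at r < 0.1.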

[7] = tested on: HeLa; test: Antiproliferative activity against human HeLa cells after 72 hrs by MTT assay; format: functional, cell-based; method in brief: as §1
[8] = tested on: SW-620; test: Antiproliferative activity against human SW620 cells after 72 hrs by MTT assay; format: functional, cell-based; conditions: SW-620, 72 h; method in brief: as §1
[9] = tested on: DNA; test: Binding affinity to calf thymus DNA in sodium cacodylate buffer assessed as melting temperature at compound/DNA ratio 0.1 at pH 7; format: nucleic-acid assay; conditions: Bos taurus; method in brief: as §2
[10] = tested on: DNA; test: Binding affinity to calf thymus DNA in sodium cacodylate buffer assessed as melting temperature at compound/DNA ratio 0.3 at pH 7; format: nucleic-acid assay; conditions: Bos taurus; method in brief: as §2
[11] = tested on: DNA; test: Binding affinity to calf thymus DNA assessed as relative fluorescence intensity by fluorescence emission spectra analysis relative to control; format: nucleic-acid assay; conditions: Bos taurus
Method in brief: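 Fluorimetric titration: portions of ct-DNA (phosphate concentration determined spectroscopically; sonicated, filtered) added to compound in sodium cacodylate buffer pH 7.0, I = 0.05 mol dm-3; excitation 360–374 nm depending on compound to avoid inner filter effects, emission monitored at 400 nm; data corrected for dilution; fluorescence change expressed versus compound/ct-DNA ratio r.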

[12] = tested on: DNA; test: Binding affinity to calf thymus DNA assessed as hypochromic effect by UV-vis spectra analysis; format: nucleic-acid assay; parameters: concentration or dose not given beside the values; conditions: Bos taurus
[13] = tested on: DNA; test: Binding affinity to calf thymus DNA in sodium cacodylate buffer at compound/DNA ratio 0.5 pH 7 by fluorimetric titration; format: nucleic-acid assay; conditions: Bos taurus

With `CCOC(=O)c1cc2oc(-c3nc4cc(C(=N)NC(C)C)ccc4[nH]3)cc2c2cc(C#N)ccc12` the pIC50 [1] was < 4.00, the ΔTm [2] was 1.4 °C and the pIC50 [3] was 4.21. For the same molecule, the pIC50 [4] was 5.22, the pIC50 [5] was < 4.00 and the log Ks [6] was 5. It also gave a pIC50 [7] of 4.14, a pIC50 [8] of 4.07 and a ΔTm [9] of 1 °C. The ΔTm [10] was 1.6 °C, the Flu intensity [11] was 282 a.u and the Activity [12] was 10%.
In the case of `COC(=O)c1cc2sc(-c3nc4cc(C(=N)NC(C)C)ccc4[nH]3)cc2c2ccccc12`, the pIC50 [1] was 4.15, the ΔTm [2] was 4.9 °C and the pIC50 [3] was 4.80. The pIC50 [4] was 5.70, the pIC50 [5] was 4.62 and the log Ks [6] was 4.7. For the same molecule, the pIC50 [7] was 4.82, the pIC50 [8] was 4.54 and the ΔTm [9] was 3.9 °C. The ΔTm [10] was 5.8 °C, the Flu intensity [11] was 916 a.u and the Activity [12] was 15%.
`CCOC(=O)/C(=C/c1ccc(-c2nc3cc(C(=N)NC(C)C)ccc3[nH]2)o1)c1ccc(C#N)cc1` gave a pIC50 [1] of 4.44, a ΔTm [2] of 0.8 °C and a pIC50 [3] of 4.68. It also gave a pIC50 [4] of 5.70, a pIC50 [5] of 4.51 and a log Ks [13] of 5.6. The pIC50 [7] was 4.55, the pIC50 [8] was 4.21 and the ΔTm [9] was 0.6 °C. For the same molecule, the ΔTm [10] was 1.3 °C, the Flu intensity [11] was 161 a.u and the Activity [12] was 10%.
In the case of `COC(=O)c1cc2oc(-c3nc4cc(C(=N)NC(C)C)ccc4[nH]3)cc2c2ccccc12`, the pIC50 [1] was < 4.00, the ΔTm [2] was 2.6 °C and the pIC50 [3] was 4.68. For the same molecule, the pIC50 [4] was 6.00, the pIC50 [5] was 4.74 and the log Ks [6] was 4.2. The pIC50 [7] was 4.74, the pIC50 [8] was 4.46 and the ΔTm [9] was 1.8 °C. The ΔTm [10] was 3.8 °C, the Flu intensity [11] was 790 a.u and the Activity [12] was 51%.
For `COC(=O)/C(=C/c1ccc(-c2nc3cc(C(=N)NC(C)C)ccc3[nH]2)s1)c1ccccc1`, the pIC50 [1] was < 4.00, the ΔTm [2] was 2.3 °C and the pIC50 [3] was 4.89. It also gave a pIC50 [4] of 6.00, a pIC50 [5] of 4.43 and a pIC50 [7] of 4.52. For the same molecule, the pIC50 [8] was 4.21, the ΔTm [9] was 1.7 °C and the ΔTm [10] was 2.7 °C. For the same molecule, the Flu intensity [11] was 232 a.u and the Activity [12] was 18%.
`COC(=O)/C(=C/c1ccc(-c2nc3cc(C(=N)NC(C)C)ccc3[nH]2)o1)c1ccccc1` showed a pIC50 [1] of 4.89, a ΔTm [2] of 0 °C and a pIC50 [3] of 4.72. For the same molecule, the pIC50 [4] was 5.05, the pIC50 [5] was 4.89 and the pIC50 [7] was 4.77. The pIC50 [8] was 4.85, the ΔTm [9] was 0 °C and the ΔTm [10] was 0 °C. For the same molecule, the Flu intensity [11] was 147 a.u and the Activity [12] was 8%.
